Data published in ChEMBL document CHEMBL3045605, “Synthesis and anticancer evaluation of novel 3,5-diaryl-thiazolo[4,5-d]pyrimidin-2-one derivatives” (2013).

Columns and labels:
Assay type in all cases: functional
[1] = tested on: SF-295; test: Anticancer activity against Homo sapiens (human) SF295 cells by SRB assay
How it was run: (§1)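 Five-dose NCI 60-cell-line panel testing at tenfold dilutions from 10−4 to 10−8 M, with growth read by sulforhodamine B protein staining. For each cell line: GI50 is the molar concentration giving half growth inhibition; TGI is total growth inhibition (cytostatic); LC50 is the molar concentration killing 50% of the initial cells (cytotoxic).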

[2] = tested on: IGROV-1; test: Anticancer activity against Homo sapiens (human) IGROV1 cells assessed as cell growth at 10 uM by SRB assay; conditions: read-out: Activity
How it was run: (§2)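 NCI 60-cell human tumour panel (nine cancer types) screened at one concentration, 10−5 M. Cell growth estimated by sulforhodamine B protein staining and reported as percent growth of treated cells relative to untreated controls.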

[3] = tested on: UACC-62; test: Anticancer activity against Homo sapiens (human) UACC62 cells by SRB assay
How it was run: (§3)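 NCI five-dose follow-up on the 60-line human tumour panel at tenfold dilutions from 10−4 to 10−8 M, with growth read by sulforhodamine B protein assay against untreated controls. For each cell line, GI50 (half growth inhibition), TGI (total growth inhibition) and LC50 (50% death of initial cells) are calculated as molar concentrations.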

[4] = tested on: COLO 205; test: Anticancer activity against Homo sapiens (human) COLO205 cells by SRB assay
How it was run: (§4)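 NCI 60-line panel, five tenfold dilutions from 10−4 to 10−8 M, growth read by sulforhodamine B staining against untreated controls. From the dose–response per line: GI50 (molar concentration giving half growth inhibition), TGI (molar concentration giving total growth inhibition, cytostatic) and LC50 (molar concentration killing 50% of initial cells, cytotoxic).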

[5] = tested on: HT-29; test: Anticancer activity against Homo sapiens (human) HT-29 cells by SRB assay; how it was run: as §4
[6] = tested on: CAKI-1; test: Anticancer activity against Homo sapiens (human) CAKI-1 cells by SRB assay; how it was run: as §4
[7] = tested on: Malme-3M; test: Anticancer activity against Homo sapiens (human) MALME-3M cells assessed as cell growth at 10 uM by SRB assay; conditions: read-out: Activity; how it was run: as §2
[8] = tested on: UACC-257; test: Anticancer activity against Homo sapiens (human) UACC257 cells by SRB assay; how it was run: as §3
[9] = tested on: SNB-75; test: Anticancer activity against Homo sapiens (human) SNB75 cells by SRB assay; how it was run: as §1
[10] = tested on: EKVX; test: Anticancer activity against Homo sapiens (human) EKVX cells assessed as cell growth at 10 uM by SRB assay; conditions: read-out: Activity; how it was run: as §2
[11] = tested on: OVCAR-4; test: Anticancer activity against Homo sapiens (human) OVCAR4 cells by SRB assay; how it was run: as §1
[12] = tested on: CCRF-CEM; test: Anticancer activity against Homo sapiens (human) CCRF-CEM cells by SRB assay; how it was run: as §4
[13] = tested on: SN12C; test: Anticancer activity against Homo sapiens (human) SN12C cells by SRB assay; how it was run: as §1
[14] = tested on: M14; test: Anticancer activity against Homo sapiens (human) M14 cells by SRB assay; how it was run: as §4
[15] = tested on: NCI-H522; test: Anticancer activity against Homo sapiens (human) NCI-H522 cells assessed as cell growth at 10 uM by SRB assay; conditions: read-out: Activity
How it was run: (§5)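 Single-dose screen in the NCI 60-human-tumour-cell-line panel (nine cancer types) at 10−5 M. Cell growth was estimated by sulforhodamine B protein staining and reported as percent growth of treated cells relative to untreated controls.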

[16] = tested on: HL-60(TB); test: Anticancer activity against Homo sapiens (human) HL-60(TB) cells by SRB assay
How it was run: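 NCI panel of about 60 human tumour cell lines, tested at five tenfold dilutions from 10−4 to 10−8 M, with sulforhodamine B read-out. GI50 (molar concentration giving half growth inhibition), TGI (total growth inhibition) and LC50 (50% death of initial cells) were calculated for each cell line.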

[17] = tested on: OVCAR-8; test: Anticancer activity against Homo sapiens (human) OVCAR8 cells assessed as cell growth at 10 uM by SRB assay; conditions: read-out: Activity; how it was run: as §5
[18] = tested on: SR; test: Anticancer activity against Homo sapiens (human) SR cells by SRB assay; how it was run: as §3
[19] = tested on: SK-MEL-28; test: Anticancer activity against Homo sapiens (human) SK-MEL-28 cells assessed as cell growth at 10 uM by SRB assay; conditions: read-out: Activity; how it was run: as §5
[20] = tested on: NCI/ADR-RES; test: Anticancer activity against Homo sapiens (human) NCI/ADR-RES cells by SRB assay; how it was run: as §1
[21] = tested on: HOP-62; test: Anticancer activity against Homo sapiens (human) HOP62 cells by SRB assay; how it was run: as §4
[22] = tested on: HOP-62; test: Anticancer activity against Homo sapiens (human) HOP62 cells assessed as cell growth at 10 uM by SRB assay; conditions: read-out: Activity; how it was run: as §2
[23] = tested on: MOLT-4; test: Anticancer activity against Homo sapiens (human) MOLT4 cells assessed as cell growth at 10 uM by SRB assay; conditions: read-out: Activity; how it was run: as §5
[24] = tested on: CAKI-1; test: Anticancer activity against Homo sapiens (human) CAKI-1 cells assessed as cell growth at 10 uM by SRB assay; conditions: read-out: Activity; how it was run: as §2
[25] = tested on: NCI-H23; test: Anticancer activity against Homo sapiens (human) NCI-H23 cells by SRB assay; how it was run: as §1
[26] = tested on: SF-539; test: Anticancer activity against Homo sapiens (human) SF539 cells assessed as cell growth at 10 uM by SRB assay; conditions: read-out: Activity; how it was run: as §5
[27] = tested on: K562; test: Anticancer activity against Homo sapiens (human) K562 cells assessed as cell growth at 10 uM by SRB assay; conditions: read-out: Activity; how it was run: as §2
[28] = tested on: SF-539; test: Anticancer activity against Homo sapiens (human) SF539 cells by SRB assay; how it was run: as §1
[29] = tested on: OVCAR-5; test: Anticancer activity against Homo sapiens (human) OVCAR5 cells assessed as cell growth at 10 uM by SRB assay; conditions: read-out: Activity; how it was run: as §5
[30] = tested on: PC-3; test: Anticancer activity against Homo sapiens (human) PC3 cells by SRB assay; how it was run: as §1
[31] = tested on: SK-MEL-2; test: Anticancer activity against Homo sapiens (human) SK-MEL-2 cells by SRB assay; how it was run: as §1
[32] = tested on: MDA-MB-231; test: Anticancer activity against Homo sapiens (human) MDA-MB-231/ATCC cells by SRB assay; how it was run: as §4
[33] = tested on: HCT-116; test: Anticancer activity against Homo sapiens (human) HCT116 cells by SRB assay; how it was run: as §4
[34] = tested on: EKVX; test: Anticancer activity against Homo sapiens (human) EKVX cells by SRB assay; how it was run: as §4
[35] = tested on: ACHN; test: Anticancer activity against Homo sapiens (human) ACHN cells by SRB assay; how it was run: as §4
[36] = tested on: MDA-MB-468; test: Anticancer activity against Homo sapiens (human) MDA-MB-468 cells by SRB assay; how it was run: as §1
[37] = tested on: IGROV-1; test: Anticancer activity against Homo sapiens (human) IGROV1 cells by SRB assay; how it was run: as §4
[38] = read-out: pLC50 (the source's name) (converted)

In the case of `O=c1sc2c(Cl)nc(-c3ccccc3)nc2n1-c1ccccc1`, the GI50 [1] is reported as 57.5 µM, the growth at 10 µM [2] is reported as -65% and the GI50 [3] is reported as 20 µM. The GI50 [4] was 11.2 µM, the GI50 [5] was 3.89 µM and the TGI ([5]; read-out: pTGI (converted)) was 19.1 µM. For the same compound, the GI50 [6] was 2.34 µM, the LC50 [6] was 46.8 µM and the TGI ([6]; read-out: pTGI (converted)) was 5.75 µM. For the same compound, the growth at 10 µM [7] was 62%, the GI50 [8] was 8.91 µM and the TGI ([8]; read-out: pTGI (converted)) was 31.6 µM. The GI50 [9] was 1.86 µM, the CC50 [9, 38] was 56.2 µM and the TGI ([9]; read-out: pTGI (converted)) was 13.8 µM. The growth at 10 µM [10] was 84%, the GI50 [11] was 5.01 µM and the TGI ([11]; read-out: pTGI (converted)) was 35.5 µM. It also gave a GI50 [12] of 3.8 µM, a GI50 [13] of 7.41 µM and a GI50 [14] of 3.8 µM. The TGI ([14]; read-out: pTGI (converted)) was 35.5 µM, the growth at 10 µM [15] was -65% and the GI50 [16] was 5.89 µM. The growth at 10 µM [17] was -45%, the GI50 [18] was 2.63 µM and the TGI ([18]; read-out: pTGI (converted)) was 21.4 µM. The growth at 10 µM [19] was 9%, the GI50 [20] was 21.4 µM and the GI50 [21] was 3.63 µM. It also gave a CC50 [21, 38] of 72.4 µM, a TGI ([21]; read-out: pTGI (converted)) of 15.5 µM and a growth at 10 µM [22] of 15%. The growth at 10 µM [23] was 54%, the growth at 10 µM [24] was -30% and the GI50 [25] was 3.63 µM. It also gave a TGI ([25]; read-out: pTGI (converted)) of 30.9 µM, a growth at 10 µM [26] of 52% and a growth at 10 µM [27] of 19%. For the same compound, the GI50 [28] was 11 µM, the growth at 10 µM [29] was 90% and the GI50 [30] was 3.31 µM. It also gave a CC50 [30, 38] of 81.3 µM, a TGI ([30]; read-out: pTGI (converted)) of 14.5 µM and a GI50 [31] of 9.12 µM. It also gave a TGI ([31]; read-out: pTGI) of 43.7 µM, a GI50 [32] of 6.31 µM and a GI50 [33] of 2.09 µM. It also gave a CC50 [33, 38] of 9.55 µM, a TGI ([33]; read-out: pTGI (converted)) of 4.47 µM and a GI50 [34] of 25.7 µM. For the same compound, the GI50 [35] was 6.92 µM, the GI50 [36] was 3.63 µM and the GI50 [37] was 1.78 µM. For the same compound, the LC50 [37] was 18.2 µM and the TGI ([37]; read-out: pTGI (converted)) was 4.79 µM.
